Measured values from ChEMBL document CHEMBL3098013, “Novel pyrazole integrated 1,3,4-oxadiazoles: synthesis, characterization and antimicrobial evaluation” (2014).
Values after ≈ are worked out from the molar mass of the structure shown.

Assays:
Assay type in all cases: functional
[1] = system: Fusarium verticillioides; assay: Antimicrobial activity against Fusarium moniliforme MTCC 156 after 48 hrs by microdilution method; conditions: MTCC 156, 48 h
Method in brief: (§1)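 The minimal inhibitory concentration was determined by dilution, alongside minimal bactericidal concentration for bacterial strains and minimal fungicidal concentration for fungal strains. Tests were run in six replicates, and the value is the mean of at least three determinations.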

[2] = system: Fusarium oxysporum; assay: Antimicrobial activity against Fusarium oxysporum MTCC 284 after 48 hrs by microdilution method; conditions: MTCC 284, 48 h; method in brief: as §1
[3] = system: Aspergillus niger; assay: Antimicrobial activity against Aspergillus niger MTCC 281 after 48 hrs by microdilution method; conditions: MTCC 281, 48 h; method in brief: as §1
[4] = system: Aspergillus flavus; assay: Antimicrobial activity against Aspergillus flavus MTCC 873 after 48 hrs by microdilution method; conditions: MTCC 873, 48 h; method in brief: as §1
[5] = system: Klebsiella pneumoniae; assay: Antimicrobial activity against Klebsiella pneumoniae MTCC 3384 after 24 hrs by microdilution method; conditions: MTCC 3384, 24 h; method in brief: as §1
[6] = system: Escherichia coli; assay: Antimicrobial activity against Escherichia coli MTCC 724 after 24 hrs by microdilution method; conditions: MTCC 724, 24 h; method in brief: as §1
[7] = system: Staphylococcus aureus; assay: Antimicrobial activity against Staphylococcus aureus MTCC 96 after 24 hrs by microdilution method; conditions: MTCC 96, 24 h; method in brief: as §1
[8] = system: Bacillus cereus; assay: Antimicrobial activity against Bacillus cereus MTCC 8372 after 24 hrs by microdilution method; conditions: MTCC 8372, 24 h; method in brief: as §1
[9] = system: Fusarium verticillioides; assay: Antimicrobial activity against Fusarium moniliforme MTCC 156 at 100 ug/ml after 48 hrs by disc diffusion method; conditions: MTCC 156, 48 h, read-out: DIZ
Method in brief: (§2)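 Agar diffusion read-out is the diameter of the inhibition zone in mm. Each test was run in six replicates and reported as mean ± standard deviation, taken from at least three determinations.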

[10] = system: Fusarium verticillioides; assay: Antimicrobial activity against Fusarium moniliforme MTCC 156 at 50 ug/ml after 48 hrs by disc diffusion method; conditions: MTCC 156, 48 h, read-out: DIZ; method in brief: as §2
[11] = system: Fusarium oxysporum; assay: Antimicrobial activity against Fusarium oxysporum MTCC 284 at 100 ug/ml after 48 hrs by disc diffusion method; conditions: MTCC 284, 48 h, read-out: DIZ; method in brief: as §2
[12] = system: Fusarium oxysporum; assay: Antimicrobial activity against Fusarium oxysporum MTCC 284 at 50 ug/ml after 48 hrs by disc diffusion method; conditions: MTCC 284, 48 h, read-out: DIZ; method in brief: as §2
[13] = system: Aspergillus niger; assay: Antimicrobial activity against Aspergillus niger MTCC 281 at 100 ug/ml after 48 hrs by disc diffusion method; conditions: MTCC 281, 48 h, read-out: DIZ; method in brief: as §2
[14] = system: Aspergillus niger; assay: Antimicrobial activity against Aspergillus niger MTCC 281 at 50 ug/ml after 48 hrs by disc diffusion method; conditions: MTCC 281, 48 h, read-out: DIZ; method in brief: as §2
[15] = system: Aspergillus flavus; assay: Antimicrobial activity against Aspergillus flavus MTCC 873 at 100 ug/ml after 48 hrs by disc diffusion method; conditions: MTCC 873, 48 h, read-out: DIZ; method in brief: as §2
[16] = system: Aspergillus flavus; assay: Antimicrobial activity against Aspergillus flavus MTCC 873 at 50 ug/ml after 48 hrs by disc diffusion method; conditions: MTCC 873, 48 h, read-out: DIZ; method in brief: as §2
[17] = system: Klebsiella pneumoniae; assay: Antimicrobial activity against Klebsiella pneumoniae MTCC 3384 at 100 ug/ml after 24 hrs by disc diffusion method; conditions: MTCC 3384, 24 h, read-out: DIZ; method in brief: as §2
[18] = system: Escherichia coli; assay: Antimicrobial activity against Escherichia coli MTCC 724 at 100 ug/ml after 24 hrs by disc diffusion method; conditions: MTCC 724, 24 h, read-out: DIZ; method in brief: as §2
[19] = system: Klebsiella pneumoniae; assay: Antimicrobial activity against Klebsiella pneumoniae MTCC 3384 at 50 ug/ml after 24 hrs by disc diffusion method; conditions: MTCC 3384, 24 h, read-out: DIZ; method in brief: as §2
[20] = system: Escherichia coli; assay: Antimicrobial activity against Escherichia coli MTCC 724 at 50 ug/ml after 24 hrs by disc diffusion method; conditions: MTCC 724, 24 h, read-out: DIZ; method in brief: as §2
[21] = system: Staphylococcus aureus; assay: Antimicrobial activity against Staphylococcus aureus MTCC 96 at 100 ug/ml after 24 hrs by disc diffusion method; conditions: MTCC 96, 24 h, read-out: DIZ; method in brief: as §2
[22] = system: Staphylococcus aureus; assay: Antimicrobial activity against Staphylococcus aureus MTCC 96 at 50 ug/ml after 24 hrs by disc diffusion method; conditions: MTCC 96, 24 h, read-out: DIZ; method in brief: as §2
[23] = system: Bacillus cereus; assay: Antimicrobial activity against Bacillus cereus MTCC 8372 at 100 ug/ml after 24 hrs by disc diffusion method; conditions: MTCC 8372, 24 h, read-out: DIZ; method in brief: as §2
[24] = system: Bacillus cereus; assay: Antimicrobial activity against Bacillus cereus MTCC 8372 at 50 ug/ml after 24 hrs by disc diffusion method; conditions: MTCC 8372, 24 h, read-out: DIZ; method in brief: as §2

SMILES | MFC [1] | MIC [1] | MFC [2] | MIC [2] | MFC [3] | MIC [3] | MFC [4] | MIC [4] | MBC [5] | MIC [5] | MBC [6] | MIC [6] | MBC [7] | MIC [7] | MBC [8] | MIC [8] | zone of inhibition at 100 µg/mL [9] | zone of inhibition at 50 µg/mL [10] | zone of inhibition at 100 µg/mL [11] | zone of inhibition at 50 µg/mL [12] | other results
Cc1c(C(=O)O)c(-c2ccccc2)nn1-c1ccccc1 | 270 µg/mL (≈ 970 µM) | 45 µg/mL (≈ 162 µM) | 295 µg/mL (≈ 1060 µM) | 55 µg/mL (≈ 198 µM) | 280 µg/mL (≈ 1010 µM) | 50 µg/mL (≈ 180 µM) | 300 µg/mL (≈ 1080 µM) | 55 µg/mL (≈ 198 µM) | 240 µg/mL (≈ 862 µM) | 30 µg/mL (≈ 108 µM) | 280 µg/mL (≈ 1010 µM) | 35 µg/mL (≈ 126 µM) | 250 µg/mL (≈ 898 µM) | 40 µg/mL (≈ 144 µM) | 250 µg/mL (≈ 898 µM) | 30 µg/mL (≈ 108 µM) | 5 mm | 6 mm | 5 mm | 3 mm | zone of inhibition at 100 µg/mL [13]: 6 mm; zone of inhibition at 50 µg/mL [14]: 4 mm; zone of inhibition at 100 µg/mL [15]: 8 mm; zone of inhibition at 50 µg/mL [16]: 5 mm; zone of inhibition at 100 µg/mL [17]: 6 mm; zone of inhibition at 100 µg/mL [18]: 8 mm; zone of inhibition at 50 µg/mL [19]: 4 mm; zone of inhibition at 50 µg/mL [20]: 3 mm; zone of inhibition at 100 µg/mL [21]: 8 mm; zone of inhibition at 50 µg/mL [22]: 2 mm; zone of inhibition at 100 µg/mL [23]: 8 mm; zone of inhibition at 50 µg/mL [24]: 4 mm
COc1cc(-c2nn(-c3ccccc3)c(C)c2-c2nnc(-c3ccccc3)o2)cc(OC)c1OC | 300 µg/mL (≈ 640 µM) | 55 µg/mL (≈ 117 µM) | 290 µg/mL (≈ 619 µM) | 40 µg/mL (≈ 85.4 µM) | 220 µg/mL (≈ 470 µM) | 30 µg/mL (≈ 64 µM) | 275 µg/mL (≈ 587 µM) | 45 µg/mL (≈ 96 µM) | 175 µg/mL (≈ 374 µM) | 25 µg/mL (≈ 53.4 µM) | 170 µg/mL (≈ 363 µM) | 25 µg/mL (≈ 53.4 µM) | 155 µg/mL (≈ 331 µM) | 20 µg/mL (≈ 42.7 µM) | 160 µg/mL (≈ 342 µM) | 20 µg/mL (≈ 42.7 µM) | 10 mm | 5 mm | 10 mm | 8 mm | zone of inhibition at 100 µg/mL [13]: 20 mm; zone of inhibition at 50 µg/mL [14]: 10 mm; zone of inhibition at 100 µg/mL [15]: 12 mm; zone of inhibition at 50 µg/mL [16]: 6 mm; zone of inhibition at 100 µg/mL [17]: 10 mm; zone of inhibition at 100 µg/mL [18]: 17 mm; zone of inhibition at 50 µg/mL [19]: 6 mm; zone of inhibition at 50 µg/mL [20]: 12 mm; zone of inhibition at 100 µg/mL [21]: 26 mm; zone of inhibition at 50 µg/mL [22]: 10 mm; zone of inhibition at 100 µg/mL [23]: 22 mm; zone of inhibition at 50 µg/mL [24]: 11 mm
COc1cc(-c2nnc(-c3c(-c4ccccc4)nn(-c4ccccc4)c3C)o2)cc(OC)c1OC | 300 µg/mL (≈ 640 µM) | 55 µg/mL (≈ 117 µM) | 275 µg/mL (≈ 587 µM) | 40 µg/mL (≈ 85.4 µM) | 275 µg/mL (≈ 587 µM) | 40 µg/mL (≈ 85.4 µM) | 275 µg/mL (≈ 587 µM) | 45 µg/mL (≈ 96 µM) | 160 µg/mL (≈ 342 µM) | 20 µg/mL (≈ 42.7 µM) | 150 µg/mL (≈ 320 µM) | 20 µg/mL (≈ 42.7 µM) | 250 µg/mL (≈ 534 µM) | 40 µg/mL (≈ 85.4 µM) | 230 µg/mL (≈ 491 µM) | 35 µg/mL (≈ 74.7 µM) | 10 mm | 7 mm | 10 mm | 8 mm | zone of inhibition at 100 µg/mL [13]: 12 mm; zone of inhibition at 50 µg/mL [14]: 5 mm; zone of inhibition at 100 µg/mL [15]: 13 mm; zone of inhibition at 50 µg/mL [16]: 4 mm; zone of inhibition at 100 µg/mL [17]: 20 mm; zone of inhibition at 100 µg/mL [18]: 32 mm; zone of inhibition at 50 µg/mL [19]: 10 mm; zone of inhibition at 50 µg/mL [20]: 20 mm; zone of inhibition at 100 µg/mL [21]: 12 mm; zone of inhibition at 50 µg/mL [22]: 5 mm; zone of inhibition at 100 µg/mL [23]: 13 mm; zone of inhibition at 50 µg/mL [24]: 4 mm
